Assay results from different studies.
Compare with care: the assays were run in different laboratories.
Organism: Staphylococcus aureus
Observed: microbial growth

O=C(OC[C@H]1O[C@@H](OC(=O)c2cc(O)c(O)c(O)c2)[C@H](OC(=O)c2cc(O)c(O)c(O)c2)[C@@H](OC(=O)c2cc(O)c(O)c(O)c2)[C@@H]1OC(=O)c1cc(O)c(O)c(O)c1)c1cc(O)c(O)c(O)c1
MIC (broth dilution; 16 h): 100 µg/mL

Cc1[nH]c(C(=O)Nc2ccc(C(=O)NCC(=O)O)cc2N2CC[C@H](NC(=O)OC(C)(C)C)C2)c(Cl)c1Cl
MIC (broth dilution; ATCC29213): > 32 µg/mL

CC(O)CSc1nnc(COc2ccc(Cl)cc2Br)n1-c1ccccc1 (centres unmarked)
MIC: 12000 µg/mL

O=C(O)[C@H]1O[C@@H](Oc2c(-c3ccc(O)c(O)c3)oc3cc(O)cc(O)c3c2=O)[C@H](O)[C@@H](O)[C@@H]1O
MIC (broth dilution; 16 h): > 250 µg/mL

Cc1[nH]c(C(=O)Nc2ccc(C(=O)NCC(=O)O)cc2N2CCNCC2)c(Cl)c1Cl.Cl
MIC (broth dilution; ATCC29213): > 32 µg/mL

CN[C@H](CC(C)C)C(=O)N[C@H]1C(=O)N[C@@H](CC(N)=O)C(=O)N[C@H]2C(=O)N[C@H]3C(=O)N[C@H](C(=O)N[C@H](C(=O)O)c4cc(O)cc(O)c4-c4cc3ccc4O)[C@H](O)c3ccc(c(Cl)c3)Oc3cc2cc(c3O[C@@H]2O[C@H](CO)[C@@H](O)[C@H](O)[C@H]2O[C@H]2C[C@](C)(N)[C@H](O)[C@H](C)O2)Oc2ccc(cc2Cl)[C@H]1O
MIC (ATCC29213 MSSA): 0.67 µM

C=C/C=C(\C)CC[C@@H]1C[C@@H](O)CC(=O)O1
MIC (broth dilution; ATCC6538P): 256 µg/mL

O=C(C=Cc1ccc(O)c(O)c1)OCc1ccccc1
MIC (broth dilution; FDA209): 8 µg/mL

Cc1[nH]c(C(=O)Nc2ccc(C(=O)NCC(=O)O)cc2N2CC[C@@H](N)C2)c(Cl)c1Cl.Cl
MIC (broth dilution; ATCC29213): > 32 µg/mL

Cc1nn(-c2ccccc2)c2c1C(c1cncs1)N(C(=O)c1ccncc1)N2 (centres unmarked)
MIC (MTCC96; 24 h): 32 µg/mL

Cl.O=C(O)CNC(=O)c1ccc(NC(=O)c2cc(Br)c(Br)[nH]2)c(N2CCNCC2)c1
MIC (broth dilution; ATCC29213): > 32 µg/mL

CC1CCC(C(C)C)C(OC(=O)C=Cc2ccc(O)c(O)c2)C1 (centres unmarked)
MIC (broth dilution; FDA209): 4 µg/mL

Cc1nn(-c2ccccc2)c2c1C(c1ccc(Cl)cc1)N(C(=O)c1ccncc1)N2 (centres unmarked)
MIC (MTCC96; 24 h): > 100 µg/mL

Nc1ccccc1OC(=O)C=Cc1ccc(O)c(O)c1
MIC (broth dilution; FDA209): 8 µg/mL

Cl.N[C@H]1CCN(c2cc(C(=O)NCC(=O)O)ccc2NC(=O)c2cc(Br)c(Br)[nH]2)C1
MIC (broth dilution; ATCC29213): > 32 µg/mL

CN[C@@H]1[C@@H](O[C@H]2O[C@H](CO)[C@@H](N)[C@H](O)[C@H]2O)OC2C[C@@H](N)[C@@H](O[C@H]3[C@H](O)[C@@H](O)[C@H](N)C[C@@H]3N)OC2[C@@H]1O (some centres unmarked)
MIC (24 h): 1.25 to 2.5 µM

Cc1ccc(-c2nnc(SCC(C)O)n2-c2ccccc2)cc1 (centres unmarked)
MIC: 3500 µg/mL

O=C(O)c1cn(C2CC2)c2cc(N3CCNCC3)c(F)cc2c1=O
MIC (MTCC96; 24 h): 0.12 µg/mL

O=C(N[C@H](CO)[C@H](O)c1ccc([N+](=O)[O-])cc1)C(Cl)Cl
MIC (24 h): 5 to 10 µM

CC(C)(C)OC(=O)N[C@@H]1CCN(c2cc(C(=O)NCC(=O)O)ccc2NC(=O)c2cc(Br)c(Br)[nH]2)C1
MIC (broth dilution; ATCC29213): > 32 µg/mL

CC(O)CSc1nnc(-c2cc3c(ccc4ccccc43)o2)n1-c1ccccc1 (centres unmarked)
MIC: 10000 µg/mL

Cc1nn(-c2ccccc2)c2c1C(c1ccco1)N(C(=O)c1ccncc1)N2 (centres unmarked)
MIC (MTCC96; 24 h): 64 µg/mL

O=C(C=Cc1ccc(O)c(O)c1)Oc1ccccc1
MIC (broth dilution; FDA209): 16 µg/mL

Cc1[nH]c(C(=O)Nc2ccc(C(=O)NCc3n[nH]c(=O)o3)cc2N2CCNCC2)c(Cl)c1Cl.Cl
MIC (broth dilution; ATCC29213): > 32 µg/mL

COc1ccc(C2c3c(C)nn(-c4ccccc4)c3NN2C(=O)c2ccncc2)cc1 (centres unmarked)
MIC (MTCC96; 24 h): 64 µg/mL

CC1(C)S[C@@H]2[C@H](NC(=O)[C@H](N)c3ccccc3)C(=O)N2[C@H]1C(=O)O
MIC (broth dilution; FDA209): 4 µg/mL
